Structures are written as SMILES. pEC50: −log10 of the molar value.

System in the first data set: not listed separately
Nature of the data set: Cytotoxicity against human MT4 cells after 96 hrs by MTT assay. The format is cell-based.
Conditions: not given
In short, it runs like this:
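Exponentially growing MT-4 cells seeded at 1 × 10^5 cells/ml in RPMI-1640 with 10 % FBS and penicillin/streptomycin. Incubated at 37 °C, 5 % CO2, with or without serial compound dilutions (100 mM DMSO stocks diluted in medium), run in parallel with the antiviral test. Viability by MTT after 96 h.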
For the molecule `O=c1c2ccccc2c2c(-c3ccccc3)c3c(=O)n(CCCCN4CCN(c5ccccc5)CC4)c(=O)c3c(-c3ccccc3)c12`, the CC50 (in general, the concentration giving 50% cytotoxicity) at 96 h is above 100 µM. Still for that read-out and setting: the figure for `O=c1c2ccccc2c2c(-c3ccccc3)c3c(=O)n(CCCCN4CCN(c5ccccn5)CC4)c(=O)c3c(-c3ccccc3)c12` is above 100 µM. On to `O=c1c2ccccc2c2c(-c3ccccc3)c3c(=O)n(CCCCN4CCN(CCc5ccccc5C(F)(F)F)CC4)c(=O)c3c(-c3ccccc3)c12`, for which the cytotoxic concentration (CC50) at 96 h was 9 µM. Same read-out and setting: to `O=c1c2ccccc2c2c(-c3ccccc3)c3c(=O)n(CCCCN4CCN(c5ccccc5F)CC4)c(=O)c3c(-c3ccccc3)c12` belongs above 100 µM; to `O=c1c2ccccc2c2c(-c3ccccc3)c3c(=O)n(CCCCN4CCN(c5ccc(F)cc5)CC4)c(=O)c3c(-c3ccccc3)c12`, above 100 µM; to `O=c1c2ccccc2c2c(-c3ccccc3)c3c(=O)n(CCCCN4CCN(c5ccc(Cl)cc5)CC4)c(=O)c3c(-c3ccccc3)c12`, above 100 µM.

For `O=c1c2ccccc2c2c(-c3ccccc3)c3c(=O)n(CCCCN4CCN(c5ccccc5Cl)CC4)c(=O)c3c(-c3ccccc3)c12`, the CC50 at 96 h was above 100 µM.

The subject of another data set is Human immunodeficiency virus 1. Briefly: Antiviral activity against Human immunodeficiency virus 1 3B infected in human MT4 cells assessed as inhibition of virus-induced cytopathogenicity after 4 days by MTT assay. The format is functional, organism-based. Conditions: MT4, 96 h. In short, it runs like this: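 MT-4 cells (1 × 10^4 per well) in RPMI with or without serial compound dilutions, acutely infected with HIV-1 at m.o.i. 0.01 (100 CCID50). After 4-day incubation at 37 °C, protection from virus-induced cytopathogenicity was read as cell viability by MTT. Compounds were made as 100 mM DMSO stocks and diluted in medium.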
(Protection from cytopathic effect is a common read-out in antiviral testing.)
In the case of `O=c1[nH]c(=O)c2c(-c3ccccc3)c3c(c(-c4ccccc4)c12)c(=O)c1ccccc13`, the pEC50 – broadly, the negative decadic logarithm of the EC50, by convention in mol/L – is below 5.05.

As to `O=c1c2ccccc2c2c(-c3ccccc3)c3c(=O)n(CCCCN4CCN(c5ccccc5)CC4)c(=O)c3c(-c3ccccc3)c12`, the negative-log EC50 (pEC50) was below 4.00. The same measure, in the same setting: to `O=c1c2ccccc2c2c(-c3ccccc3)c3c(=O)n(CCCCN4CCN(c5ccccn5)CC4)c(=O)c3c(-c3ccccc3)c12` belongs below 4.00; to `O=c1c2ccccc2c2c(-c3ccccc3)c3c(=O)n(CCCCN4CCN(CCc5ccccc5C(F)(F)F)CC4)c(=O)c3c(-c3ccccc3)c12`, below 5.05. On the same count and under the same terms, to `O=c1c2ccccc2c2c(-c3ccccc3)c3c(=O)n(CCCCN4CCN(c5ccccc5F)CC4)c(=O)c3c(-c3ccccc3)c12` belongs below 4.00; to `O=c1c2ccccc2c2c(-c3ccccc3)c3c(=O)n(CCCCN4CCN(c5ccc(F)cc5)CC4)c(=O)c3c(-c3ccccc3)c12`, below 4.00; to `O=c1c2ccccc2c2c(-c3ccccc3)c3c(=O)n(CCCCN4CCN(c5ccc(Cl)cc5)CC4)c(=O)c3c(-c3ccccc3)c12`, below 4.00.

For the molecule `O=c1c2ccccc2c2c(-c3ccccc3)c3c(=O)n(CCCCN4CCN(c5ccccc5Cl)CC4)c(=O)c3c(-c3ccccc3)c12`, the pEC50 is below 4.00.

Source of the values: ChEMBL document CHEMBL2429760, “Synthesis and structure evaluation of new complex butylarylpiperazin-1-yl derivatives” (Med Chem Res, 2013).
